This is an account of results in PubChem BioAssay.

Test [1] is described as follows: nonspecific flux increase, KCNQ1-free cells – parental CHO cells, counter-screen for KCNQ1 potentiator project (AID 493006;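 active = duplicate-averaged activation above buffer control mean plus 5 SD of those controls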;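 for activation: fluorescence ratio of max minus min over baseline after K+ and Tl+ depolarization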). Conditions: parental CHO-K1 cells, FluxOR thallium flux, at 10 µM; hits give high values. Put shortly:
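Benchmarks – buffer and R-L3 controls · Assay system – untransfected host CHO-K1 cells with FluxOR thallium dye · Measure – fluorescence change ratio scaled 0% buffer, 100% R-L3 · Technique – kinetic thallium-flux fluorescence · Timing – overnight 37 °C plating, 90 min RT dye, 20 min compound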
On the technique in general: The purpose of a counterscreen is to sort out artefacts and off-target activity.

The target in test [2] is Potassium voltage-gated channel subfamily KQT member 1 (Homo sapiens) (UniProt P51787). In words: enhancement of KCNQ1 channel thallium flux – FluxOR thallium flux, CHO cells, duplicates, confirmation (AID 493007).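 For outcome: cells depolarized by a potassium plus thallium sulfate stimulus after compound.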 Conditions: KCNQ1 cell line, FluxOR thallium flux fluorescence, at 10 µM; hits give high values, % of reference activator effect, buffer zero. Put shortly:
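Material: CHO cells stably expressing the KCNQ1 potassium channel / Times: dye 90 min then compound 20 min, both at room temperature / Detection: kinetic thallium influx fluorescence with FluxOR dye, 10 s baseline, 110 s post-stimulus / Benchmarks: buffer-only wells as 0% and R-L3 activator as 100% / Replicates: each compound tested in duplicate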

The target in test [3] is Potassium voltage-gated channel subfamily KQT member 2 (Rattus norvegicus) (UniProt O88943). In words: KCNQ2 thallium flux enhancement – KCNQ2-CHO-K1 cells, selectivity assay for KCNQ1 potentiator project (AID 493009;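 active = mean duplicate potentiation above the buffer control mean plus 5 SD of buffer wells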;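 note: assay conditions were tuned for KCNQ1 rather than KCNQ2 modulators; signal is max minus min fluorescence divided by baseline after thallium stimulus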). Conditions: FluxOR thallium flux fluorescence, at 10 µM; hits give high values, scaled: buffer 0, activator control 100.
Test [4] deals with Potassium voltage-gated channel subfamily KQT member 1 (Homo sapiens) (UniProt P51787). The test can be described thus: KCNQ1 activators by electrophysiology – IonWorks patch clamp, KCNQ1-CHO cells, orthogonal assay for KCNQ1 potentiator project, confirmation (AID 493184;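 active = current rise at least 3 SD above the untreated control mean in each of two repeat wells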;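 for current potentiation: percent change of the same well's current before compound addition so 0% = no change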). Conditions: automated patch clamp current, at 10 µM; hits give high values. Put shortly:
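Probe or stimulus: depolarizing pulse to +40 mV from -90 mV; Material: CHO cells carrying KCNQ1; Compound: one dose, 10 µM final; Signal: automated voltage clamp, amphotericin B perforated patch; Read-out basis: percent current increase versus pre-compound level; Buffer or medium: pH 7.4 external bath; Replication: duplicates.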
On the technique in general: The patch-clamp technique gives a direct electrical read-out from membranes.

Activity calls are given as the source filed them.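 Rule for the calls, unless noted: active = potentiation averaged over duplicate wells exceeding buffer-only control mean by more than 3 SD; inactive = the rest.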

Potassium voltage-gated channel subfamily KQT member 1 (Homo sapiens), sequence (P51787 whole entry, looked up): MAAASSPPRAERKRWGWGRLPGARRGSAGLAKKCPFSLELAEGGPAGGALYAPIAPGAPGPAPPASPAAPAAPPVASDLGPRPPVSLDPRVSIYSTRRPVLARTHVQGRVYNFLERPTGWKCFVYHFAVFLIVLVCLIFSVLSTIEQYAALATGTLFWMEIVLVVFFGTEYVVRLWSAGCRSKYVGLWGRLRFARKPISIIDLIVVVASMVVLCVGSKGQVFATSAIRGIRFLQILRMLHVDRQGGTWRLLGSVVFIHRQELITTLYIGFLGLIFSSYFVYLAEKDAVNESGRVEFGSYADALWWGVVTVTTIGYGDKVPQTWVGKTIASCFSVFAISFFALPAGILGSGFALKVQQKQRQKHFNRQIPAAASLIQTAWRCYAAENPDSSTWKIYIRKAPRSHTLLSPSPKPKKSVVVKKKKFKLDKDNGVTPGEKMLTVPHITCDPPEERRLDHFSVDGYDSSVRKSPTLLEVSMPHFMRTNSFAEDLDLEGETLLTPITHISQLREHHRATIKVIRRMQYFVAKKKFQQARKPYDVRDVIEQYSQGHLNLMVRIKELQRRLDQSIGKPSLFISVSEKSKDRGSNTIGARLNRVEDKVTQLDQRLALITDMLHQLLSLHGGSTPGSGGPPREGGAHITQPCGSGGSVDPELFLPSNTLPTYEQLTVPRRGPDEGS
Potassium voltage-gated channel subfamily KQT member 2 (Rattus norvegicus), sequence (O88943 whole entry, looked up): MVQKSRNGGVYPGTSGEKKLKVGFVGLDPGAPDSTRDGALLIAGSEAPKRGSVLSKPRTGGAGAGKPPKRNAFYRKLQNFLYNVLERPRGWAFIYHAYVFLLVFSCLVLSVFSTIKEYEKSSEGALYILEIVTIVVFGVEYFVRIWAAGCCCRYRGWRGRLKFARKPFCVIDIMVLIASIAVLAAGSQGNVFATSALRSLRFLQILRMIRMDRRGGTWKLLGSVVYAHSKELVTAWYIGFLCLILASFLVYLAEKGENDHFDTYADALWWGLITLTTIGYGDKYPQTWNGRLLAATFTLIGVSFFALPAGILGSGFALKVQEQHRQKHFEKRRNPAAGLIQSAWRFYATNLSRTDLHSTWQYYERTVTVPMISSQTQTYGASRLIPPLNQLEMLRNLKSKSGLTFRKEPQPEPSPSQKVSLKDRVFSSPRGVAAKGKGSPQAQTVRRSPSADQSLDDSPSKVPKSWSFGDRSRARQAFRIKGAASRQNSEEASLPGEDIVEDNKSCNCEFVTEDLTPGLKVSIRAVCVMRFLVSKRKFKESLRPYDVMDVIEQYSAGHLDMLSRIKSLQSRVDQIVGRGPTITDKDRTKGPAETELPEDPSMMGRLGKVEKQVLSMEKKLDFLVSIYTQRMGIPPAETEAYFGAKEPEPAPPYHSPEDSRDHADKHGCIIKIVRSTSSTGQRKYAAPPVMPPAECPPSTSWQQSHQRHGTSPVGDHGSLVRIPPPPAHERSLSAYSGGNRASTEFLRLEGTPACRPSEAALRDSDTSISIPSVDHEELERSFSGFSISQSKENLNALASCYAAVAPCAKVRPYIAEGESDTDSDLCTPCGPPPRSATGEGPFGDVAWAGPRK

As to `NC(=O)CSc1nnc(-c2ccccc2Br)n1-c1cccc(C(F)(F)F)c1`, the outcome in test [1], in test [3] and in test [4] was inactive. Moreover, the potentiation in test [2] was 43.5% (active).

With `C=CCn1c(SCc2ccc(C(=O)O)cc2)nc2sc(C)c(C)c2c1=O`, in test [1], the activation is 216% (active). Also, the potentiation in test [2] was 72.5% (active); in test [3] it was 236% (active). Further, the outcome in test [4] was inactive.

As for `Cc1[nH]n(C(N)=S)c(=O)c1N=Nc1ccc2ccccc2c1`, in test [1], the activation is 150% (active). Also, the results for the potentiation in test [2] and in test [3] were 238% (active) and 628% (active), respectively. For the same compound, the result in test [4] was inactive.

On to `CCC(C)(C)NC(=O)C(c1ccncc1)N(Cc1cccs1)C(=O)Cn1nnc2ccccc21` (configuration not stated), for which the result in test [1], in test [2], in test [3] and in test [4] was inactive.

With `O=C1CC(c2cccs2)Cc2nc(NC(=O)C3CC3)ncc21` (configuration not stated), the outcome in test [1], in test [2], in test [3] and in test [4] was inactive.

On to `CC(=O)Oc1c(-c2ccco2)oc2ccccc2c1=O`, for which the activation in test [1] was 216% (active). The potentiation in test [2] is 31% (active); in test [3], 244% (active). Also, the result in test [4] was inactive.

Consider `S=c1[nH]c2ccc(Cl)cc2s1`, for which, in test [1], the activation is 614% (active). Moreover, the potentiation is 228% (active) in test [2] and 526% (active) in test [3]. Moreover, the outcome in test [4] was inactive.

Take `Cc1cc(C(=O)N2CCCC(N3CCN(c4cccc(Cl)c4)CC3)C2)n(C)n1` (configuration not stated): the outcome in test [1], in test [2], in test [3] and in test [4] was inactive.

Turning to `O=C(COC(=O)c1cc(NS(=O)(=O)c2cccs2)ccc1O)Nc1cc(Cl)ccc1Cl`, the outcome in test [1], in test [2], in test [3] and in test [4] was inactive.

In the case of `COC(=O)c1sc(NC(=S)NC(=O)c2ccccc2C)nc1C`, the activation in test [1] was 187% (active). The potentiation in test [2] is 50% (active); in test [3] it was 204% (active). The result in test [4] was inactive.

In the case of `CCCCNC(=S)NNC(=O)c1nn(C)c(C)c1Cl`, the result in test [1], in test [2], in test [3] and in test [4] was inactive.

Turning to `O=C(Nc1nnc(-c2ccc(Cl)cc2)o1)c1ccccc1Br`, the activation in test [1] is 228% (active). The potentiation in test [2] is 86.5% (active); in test [3], 234% (active). In addition, in test [4], the outcome was inactive.

`COc1cccc(-c2cn(-c3cccc(C(F)(F)F)c3)c(=S)[nH]2)c1`: the outcome in test [1], in test [2], in test [3] and in test [4] was inactive.

In the case of `O=C(NC(=S)Nc1ccccc1N1CCCC1)c1cccs1`, the activation in test [1] is 150% (active). Moreover, the results for the potentiation in test [2] and in test [3] were 104% (active) and 212% (active), respectively. Besides, in test [4], the outcome was inactive.

For `COCCn1cnc2c1c(=O)n(CC#N)c(=O)n2Cc1ccccc1`, the outcome in test [1], in test [2], in test [3] and in test [4] was inactive.

Take `CCSc1nnc(NC(=O)[C@H](C)NC(=O)c2ccccc2Cl)s1`: the result in test [1], in test [2], in test [3] and in test [4] was inactive.

Take `COc1cccc(/C=N/Nc2snc(SC)c2C#N)c1O`: the result in test [1], in test [2], in test [3] and in test [4] was inactive.

Take `Cc1cccc(CNC(=O)C2CCCN(c3nn4c(=O)cc(C)nc4s3)C2)c1` (configuration not stated): the outcome in test [1], in test [2], in test [3] and in test [4] was inactive.

As to `Cc1ccc(-n2c(=S)[nH]c3sc4c(c3c2=O)CCC4)cc1`, the activation in test [1] was 158% (active). For the same compound, the potentiation was 42.5% (active) in test [2] and 176% (active) in test [3]. Besides, the outcome in test [4] was inactive.

For `COc1ccc(CN(C)CC(=O)Nc2ccc(Cl)cc2C(F)(F)F)c(OC)c1`, the result in test [1], in test [3] and in test [4] was inactive. Further, the potentiation in test [2] was 37.5% (active).

For the compound `Cc1c(/C=N\NC(=O)c2ccc(F)cc2)cnn1C`, the result in test [1], in test [2], in test [3] and in test [4] was inactive.

`Oc1ccc(N=Nc2ccc3c(c2)OCCO3)c2ncccc12`: in test [1], the activation is 310% (active). Further, the potentiation in test [2] was 116% (active); in test [3], 352% (active). In addition, in test [4], the result was inactive.

On to `CN(C)CC1CCCCC1OC(=O)/C=C/c1ccc(Cl)cc1Cl` (configuration not stated), for which the result in test [1], in test [2], in test [3] and in test [4] was inactive.

Consider `O=c1ccc(-c2ccc(S(=O)(=O)Nc3ccccc3)o2)n[nH]1`, for which the result in test [1], in test [2], in test [3] and in test [4] was inactive.

As to `CCOC(=O)c1ccc(N2C(=O)c3n[nH]c(C)c3C2c2ccccn2)cc1` (configuration not stated), the outcome in test [1], in test [2], in test [3] and in test [4] was inactive.

`S=c1nc(C2CCCCC2)n(-c2ccccc2)[nH]1`: the activation in test [1] is 356% (active). The potentiation in test [2] was 117% (active); in test [3] it was 362% (active). In test [4], the result was inactive.

Take `O=C(NCc1ccccn1)c1ccc(COc2ccc(Cl)cc2)o1`: the activation in test [1] was 138% (active). The figures for the potentiation in test [2] and in test [3] were 26.5% (active) and 156% (active), respectively. Besides, the outcome in test [4] was inactive.

`Cc1ccccc1C(=O)NCc1ccncc1`: the outcome in test [1], in test [2], in test [3] and in test [4] was inactive.

Turning to `Cc1ccc(-n2cccc2/C=C2\C(=N)N3N=C(C(C)C)SC3=NC2=O)cc1`, the outcome in test [1] and in test [3] was inactive. The potentiation in test [2] was 23.5% (active). In addition, the current potentiation in test [4] is 36% (active).

As to `CS(=O)(=O)N1CCN(Cc2ccc(C(F)(F)F)cc2)CC1`, the result in test [1], in test [2], in test [3] and in test [4] was inactive.

Consider `CCn1c(CC(=O)Nc2ccccc2)nnc1SCC(=O)Nc1nncs1`, for which the result in test [1], in test [2], in test [3] and in test [4] was inactive.

For `Cc1ccc(SCC2(O)CCN(S(=O)(=O)c3ccc(Cl)cc3)CC2)cc1`, the result in test [1], in test [2], in test [3] and in test [4] was inactive.

`O=C(NC(=S)Nc1ccccc1)c1ccc(Br)o1`: the result in test [1] and in test [4] was inactive. Further, the potentiation in test [2] is 21.5% (active); in test [3] it was 158% (active).
